Data on 2 compounds can be found in ChEMBL document CHEMBL4622936, “Discovery of the potent non-steroidal glucocorticoid receptor modulator BAY 1003803 as clinical candidate” (Bioorg Med Chem Lett, 2020).

Series [1] relates to PBMC. Briefly: Inhibition of LPS-induced TNFalpha release in human PBMC cells. The format is functional, cell-based. The essentials:
(§1)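 Primary human peripheral blood mononuclear cells were stimulated with LPS (IL-12p40, TNFα) or PHA (IFNγ, IL-2, IL-4). Cytokine release was measured with test compound, and clobetasol and dexamethasone were run in parallel as reference glucocorticoids.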

The subject of series [2] is PBMC. Briefly: Inhibition of LPS-induced IL12p40 release in human PBMC cells relative to control. Format: functional.
Series [3] is described as follows: Lipophilicity, logP of compound. The conditions noted are these: octanol/water. The format is physicochemical.
The nature of series [4]: Clearance in female Wistar rat plasma at 5 mg/kg, iv. Format: ADME, organism-based.
A short description of series [5]: Clearance in female Beagle dog plasma at 1 mg/kg, iv. Format: ADME, organism-based, Canis lupus familiaris.
A short description of series [6]: Volume of distribution at steady state in female Wistar rat blood at 5 mg/kg, iv. Format: ADME, organism-based. The conditions noted are these: whole blood, read-out: Vdss.
Series [7] deals with PBMC. Briefly: Inhibition of LPS-induced TNFalpha release in human PBMC cells relative to control. Format: functional.
Series [8] can be described thus: Drug metabolism in rat Hepatocyte assessed as demethylation product M-4 formation. Format: ADME, cell-based. The conditions noted are these: hepatocytes.
Series [9] is described as follows: Drug metabolism in human Hepatocyte assessed as demethylation product M-5 formation. Format: ADME, cell-based. The conditions noted are these: hepatocytes.
Series [10] is described as follows: Metabolic stability in rat Hepatocyte assessed as intrinsic clearance. The conditions noted are these: hepatocytes, read-out: CLH (converted). The format is ADME, cell-based.
Series [11] can be described thus: Drug metabolism in rat Hepatocyte assessed as demethylation product M-1 formation. The format is ADME, cell-based. The conditions noted are these: hepatocytes.
A short description of series [12]: Terminal half life in female Wistar rat blood at 5 mg/kg, iv. The conditions noted are these: whole blood, read-out: beta t1/2 (converted). The format is ADME, organism-based.
Series [13] can be described thus: Drug metabolism in human Hepatocyte assessed as demethylation product M-1 formation. The conditions noted are these: hepatocytes. Format: ADME, cell-based.
Series [14] relates to PBMC. Briefly: Inhibition of PHA-induced IL4 release in human PBMC cells relative to control. The format is functional.
Series [15] can be described thus: Metabolic stability in dog Hepatocyte assessed as intrinsic clearance. The format is ADME, cell-based, Canis lupus familiaris. The conditions noted are these: hepatocytes, read-out: CLH (converted).
Series [16] in a line: Drug metabolism in rat Hepatocyte assessed as demethylation product M-2 formation. Format: ADME, cell-based. The conditions noted are these: hepatocytes.
Series [17] is described as follows: Volume of distribution at steady state in female Beagle dog blood at 1 mg/kg, iv. Format: ADME, organism-based, Canis lupus familiaris. The conditions noted are these: whole blood, read-out: Vdss.
Series [18] relates to PBMC. Briefly: Inhibition of PHA-induced IL2 release in human PBMC cells. The format is functional, cell-based. Summed up:
as §1

Series [19] has as its system THP-1. Kind of series: Immunomodulatory activity in human THP1 cells assessed as reduction in LPS-induced IL-8 production. The format is functional, cell-based. The essentials: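 Human promyeloid THP-1 cells were stimulated with lipopolysaccharide to induce IL-8 synthesis, and inhibition of IL-8 production by the test compound was measured.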
Series [20] relates to PBMC. Kind of series: Inhibition of PHA-induced IFNgamma release in human PBMC cells relative to control. The format is functional.
Series [21] in a line: Drug metabolism in dog Hepatocyte assessed as demethylation product M-1 formation. Format: ADME, cell-based, Canis lupus familiaris. The conditions noted are these: hepatocytes.
A short description of series [22]: Terminal half life in female Beagle dog blood at 1 mg/kg, iv. The conditions noted are these: whole blood, read-out: beta t1/2 (converted). Format: ADME, organism-based, Canis lupus familiaris.
The nature of series [23]: Drug metabolism in human Hepatocyte assessed as demethylation product M-4 formation. The format is ADME, cell-based. The conditions noted are these: hepatocytes.
The nature of series [24]: Efflux ratio of apparent permeability from apical to basolateral side in human Caco2 cells. The format is ADME, cell-based. The conditions noted are these: Caco-2. Summed up:
(§2)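 Caco-2 monolayers. Apparent permeability (Papp) was measured from the apical to the basolateral compartment and also in the reverse direction. Efflux ratio is Papp B→A divided by Papp A→B.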
(In general: Caco-2 cells form a polarised layer with tight junctions and transporters.)

Series [25] can be described thus: Clearance in female Wistar rat blood at 5 mg/kg, iv. Format: ADME, organism-based. The conditions noted are these: whole blood.
A short description of series [26]: Metabolic stability in human Hepatocyte assessed as intrinsic clearance. The format is ADME, cell-based. The conditions noted are these: hepatocytes, read-out: CLH (converted).
A short description of series [27]: Drug metabolism in dog Hepatocyte assessed as demethylation product M-4 formation. The format is ADME, cell-based, Canis lupus familiaris. The conditions noted are these: hepatocytes.
The nature of series [28]: Clearance in female Beagle dog blood at 1 mg/kg, iv. The format is ADME, organism-based, Canis lupus familiaris. The conditions noted are these: whole blood.
Series [29] concerns THP-1. Briefly: Immunomodulatory activity in human THP1 cells assessed as reduction in LPS-induced IL-8 production relative to control. The format is functional.
Series [30] can be described thus: Drug metabolism in rat Hepatocyte assessed as demethylation product M-3 formation. The format is ADME, cell-based. The conditions noted are these: hepatocytes.
Series [31] in a line: Inhibition of collagenase (unknown origin) transfected in human HeLa cells by luciferase reporter gene assay. The format is cell-based. On the technique in general: Reporter assays use an easily measured gene product as a stand-in for the process of interest.
Another series has as its system HeLa. Kind of series: Inhibition of collagenase (unknown origin) transfected in human HeLa cells by luciferase reporter gene assay relative to control. Format: cell-based.
Series [32] in a line: Apparent permeability from apical to basolateral side in human Caco2 cells. The format is ADME, cell-based. The conditions noted are these: Caco-2. The essentials:
as §2

In series [33] the test system is PBMC. Briefly: Inhibition of PHA-induced IL2 release in human PBMC cells relative to control. The format is functional.
For series [34], the system named is PBMC. Briefly: Inhibition of PHA-induced IL4 release in human PBMC cells. The format is functional, cell-based. The essentials: as §1
Series [35] concerns PBMC. Kind of series: Inhibition of LPS-induced IL12p40 release in human PBMC cells. The format is functional, cell-based. The essentials: as §1
The subject of series [36] is PBMC. Kind of series: Inhibition of PHA-induced IFNgamma release in human PBMC cells. The format is functional, cell-based. The essentials: as §1
The nature of series [37]: Volume of distribution at steady state in male Wistar rat blood at 1 mg/kg, iv. Format: ADME, organism-based. The conditions noted are these: whole blood, read-out: Vdss.
A short description of series [38]: Terminal half life in male Wistar rat blood at 1 mg/kg, iv. The format is ADME, organism-based. The conditions noted are these: whole blood, read-out: beta t1/2 (converted).
Series [39] is described as follows: Clearance in male Wistar rat plasma at 1 mg/kg, iv. Format: ADME, organism-based.
Series [40] in a line: Clearance in male Wistar rat blood at 1 mg/kg, iv. Format: ADME, organism-based. The conditions noted are these: whole blood.

Broadly, the IC50 is the point on the concentration scale where inhibition reaches its midpoint. By logP is commonly meant the decadic logarithm of the partition coefficient of the neutral form, usually between octanol and water. As usually defined, the clearance is a measure of how efficiently the substance is removed, as volume per time. Read a low clearance as a low capacity for elimination. The term efflux ratio denotes the permeability from basolateral to apical divided by that in the opposite direction, in the common usage. The Emax is the greatest response seen or fitted, relative to the assay's reference. In general, EC50 refers to the concentration giving half of the maximal effect. High values mean weaker potency, low ones greater potency. As a reminder, the Papp A→B is how fast a substance crosses the layer from the apical side. `COC[C@@](O)([C@@H](Nc1cc(F)cc2[nH]c(=O)ccc12)c1ccc(OC)c(F)c1Cl)C(F)(F)F`: the half-inhibitory concentration (IC50) with PBMC [1] is 0.92 nM; in the series with PBMC [18], 0.88 nM; in the series on THP-1 [19], 0.398 nM; with PBMC [34] it was 0.42 nM; with PBMC [35], 0.75 nM; in the series on PBMC [36] it was 0.7 nM. The Efficacy in the series with PBMC [2] worked out at 96%; with PBMC [7], 98%; with PBMC [14] it was 99%; in the series with PBMC [20], 96%; with PBMC [33] it was 95%. The same compound returned a logP in series [3] of 3.3. The clearance in series [4] is 50 mL/min/kg; in series [5], 20 mL/min/kg; in [25], 60 mL/min/kg; in series [28], 20 mL/min/kg. Moreover, the Vd in series [6] was found to be 7 L/kg; in series [17], 2.1 L/kg. For the same compound, the Drug metabolism result in series [8], in series [9], in [11], in series [13], in series [16] and in [21] was “Metabolite_Detected” each time. The Drug metabolism entry in [23] is “Metabolite_Detected”; in series [27], “Metabolite_Notdetected”; in series [30], “Metabolite_Detected”. For the same compound, the CLint scaled is 12 mL/min/kg in series [10], 21.7 mL/min/kg in series [15] and 15.7 mL/min/kg in series [26]. The figures for the half-life in series [12] and in [22] were 1.9 h and 1.3 h, respectively. The efflux ratio in series [24] came out at 0.5. Further, the maximal effect (Emax) stood at 95% in the series with THP-1 [29] and 85% in the series on HeLa. This compound also had an EC50 in series [31] of 0.794 nM. The Papp A→B in [32] was 1.9 ×10⁻⁶ cm/s.
`COc1ccc([C@H](Nc2cc(F)cc3[nH]c(=O)ccc23)[C@](O)(CO)C(F)(F)F)c(Cl)c1F`: the logP in series [3] was 2.4. Besides, the Vd in series [37] stood at 18 L/kg. Moreover, the 50% inhibitory concentration (IC50) in the series on THP-1 [19] was 0.631 nM. The half-life in series [38] is 2.9 h. Moreover, the clearance in [39] is 113 mL/min/kg; in series [40] it was 100 mL/min/kg. Moreover, the Emax in the series with THP-1 [29] came to 92%; in the series with HeLa it was 88%. For the same compound, a half-maximal response in [31] (EC50) required 1 nM.
